# Laboratory results reported in ChEMBL document CHEMBL2016548, “Synthesis and evaluation of anti-thrombotic activity of benzocoumarin amide derivatives” (Bioorg Med Chem Lett, 2012).
# Active and inactive are the calls of the source. The calls are words filed in the database; no cut-off is given here.
# How the values were obtained:
# Platelet [1] = test: Antiplatelet activity in mouse platelet rich plasma assessed as inhibition of collagen-induced platelet aggregation at 100 uM by aggregometry; format: functional, cell-free
# Summary of the method: (§1)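 Mice anaesthetized with ether and bled by cardiac puncture. Platelet-rich plasma was pooled, split into sub-pools and spiked with compound or vehicle. Aggregation was induced with ADP or collagen and followed on a dual-channel aggregometer. Data given as mean ± SEM, n = 3, compared against vehicle control.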
# Platelet [2] = test: Antiplatelet activity in mouse platelet rich plasma assessed as inhibition of ADP-induced platelet aggregation at 100 uM by aggregometry; format: functional, cell-free; summary of the method: as §1
# Mus musculus [3] = test: Anti-thrombotic activity in collagen and adrenaline challenged mouse pulmonary thromboembolism model assessed as protection from paralysis or death at 30 mg/kg, po administered 60 mins prior thrombotic challenge; format: functional
# Summary of the method: (§2)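 Mice were dosed orally 60 min before the challenge, alongside a vehicle group. Pulmonary thromboembolism was then induced by tail-vein injection of a collagen plus adrenaline mixture. Groups held ten mice per test agent and five per reference drug or vehicle. The read-out was % protection against hind-limb paralysis or death.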
# Mus musculus [4] = test: Increase of bleeding time in mouse at 30 mg/kg, po administered 60 mins prior to tail incision; format: ADME, organism-based; set-up: dose 30 mg/kg, route oral; conditions: in vivo, 1 h
# Summary of the method: (§3)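 Compound, aspirin or vehicle given orally 60 min before cutting the tail 2 mm from the tip, five mice per group. Blood was blotted onto filter paper every 10–15 s until flow stopped. Bleeding time is the interval from incision to cessation.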
# Mus musculus [5] = test: Anti-thrombotic activity in collagen and adrenaline challenged mouse pulmonary thromboembolism model assessed as protection from paralysis or death at 30 uM/kg, po administered 60 mins prior to thrombotic challenge; format: functional; summary of the method: as §2
# Mus musculus [6] = test: Increase of bleeding time in mouse at 30 uM/kg, po administered 60 mins prior to tail incision; format: ADME, organism-based; conditions: in vivo, 1 h; summary of the method: as §3
# Platelet [7] = test: Antiplatelet activity in mouse platelet rich plasma assessed as inhibition of collagen-induced platelet aggregation at 30 uM by aggregometry; format: functional, cell-free; summary of the method: as §1
# Platelet [8] = test: Antiplatelet activity in mouse platelet rich plasma assessed as inhibition of ADP-induced platelet aggregation at 30 uM by aggregometry; format: functional, cell-free; summary of the method: as §1
# Plasma [9] = test: Anticoagulant activity in mouse platelet poor plasma assessed as increase in activated partial thromboplastin time at 30 uM by coagulometry; format: functional, cell-free
# Summary of the method: (§4)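 Mice anaesthetized with ether and bled by cardiac puncture. Platelet-poor plasma was pooled, split into sub-pools and spiked with compound or vehicle. Thrombin time, prothrombin time and APTT were run with commercial kits per manufacturer's instructions on a semi-automated coagulometer. Data given as mean ± SEM, n = 3, compared against vehicle control.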
# Plasma [10] = test: Anticoagulant activity in mouse platelet poor plasma assessed as increase in thrombin time at 30 uM by coagulometry; format: functional, cell-free; summary of the method: as §4
# Plasma [11] = test: Anticoagulant activity in mouse platelet poor plasma assessed as increase in prothrombin time at 30 uM by coagulometry; format: functional, cell-free; summary of the method: as §4
# Platelet [12] = test: Antiplatelet activity in mouse platelet rich plasma assessed as inhibition of collagen-induced platelet aggregation at 10 uM by aggregometry; format: functional, cell-free; summary of the method: as §1
# Platelet [13] = test: Antiplatelet activity in mouse platelet rich plasma assessed as inhibition of ADP-induced platelet aggregation at 10 uM by aggregometry; format: functional, cell-free; summary of the method: as §1
# Plasma [14] = test: Anticoagulant activity in mouse platelet poor plasma assessed as increase in activated partial thromboplastin time at 10 uM by coagulometry; format: functional, cell-free; summary of the method: as §4
# Plasma [15] = test: Anticoagulant activity in mouse platelet poor plasma assessed as increase in thrombin time at 10 uM by coagulometry; format: functional, cell-free; summary of the method: as §4
# Plasma [16] = test: Anticoagulant activity in mouse platelet poor plasma assessed as increase in prothrombin time at 10 uM by coagulometry; format: functional, cell-free; summary of the method: as §4
# Mus musculus [17] = test: Ex-vivo antiplatelet activity in mouse platelet rich plasma assessed as inhibition of ADP-induced platelet aggregation at 30 uM/kg, po for 3 days by aggregometry; format: functional
# Mus musculus [18] = test: Ex-vivo antiplatelet activity in mouse platelet rich plasma assessed as inhibition of collagen-induced platelet aggregation at 30 uM/kg, po for 3 days by aggregometry; format: functional
# Mus musculus [19] = test: Ex-vivo anticoagulant activity in mouse platelet poor plasma assessed as increase in thrombin time at 30 uM/kg, po for 3 days by coagulometry; format: functional
# Summary of the method: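 Mice were dosed orally for three days, then bled by cardiac puncture under ether anaesthesia. Thrombin time was measured in platelet-poor plasma with a commercial kit on a semi-automated coagulometer and compared with vehicle-treated controls.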
smiles,measurement,setting,value
CC(=O)Oc1ccccc1C(=O)O [ASPIRIN],inhibition,Platelet [1],Active
same,inhibition,Platelet [2],Active
same,Activity,Mus musculus [3],37%
same,Activity,Mus musculus [4],100%
COc1ccc(CNC(=O)COc2cccc3c2ccc2c(C)cc(=O)oc23)cc1,Activity,Mus musculus [5],10%
same,Activity,Mus musculus [6],8.2%
Cc1cc(=O)oc2c1ccc1c(OCC(=O)NCCCO)cccc12,Activity,Mus musculus [5],45%
same,Activity,Mus musculus [6],112.5%
same,inhibition,Platelet [7],Active
same,inhibition,Platelet [8],Active
same,Activity,Plasma [9],inactive
same,Activity,Plasma [10],Active
same,Activity,Plasma [11],inactive
same,inhibition,Platelet [12],inactive
same,inhibition,Platelet [13],inactive
same,Activity,Plasma [14],inactive
same,Activity,Plasma [15],inactive
same,Activity,Plasma [16],inactive
Cc1cc(=O)oc2c1ccc1c(OCC(=O)Nc3cccc(C(=O)O)c3)cccc12,Activity,Mus musculus [5],<10%
same,Activity,Mus musculus [6],8.5%
CCCNC(=O)COc1cccc2c1ccc1c(C)cc(=O)oc12,Activity,Mus musculus [5],40%
same,Activity,Mus musculus [6],91.5%
same,inhibition,Platelet [7],Active
same,inhibition,Platelet [8],Active
same,Activity,Plasma [9],inactive
same,Activity,Plasma [10],Active
same,Activity,Plasma [11],inactive
same,inhibition,Platelet [12],inactive
same,inhibition,Platelet [13],inactive
same,Activity,Plasma [14],inactive
same,Activity,Plasma [15],inactive
same,Activity,Plasma [16],inactive
Cc1cc(=O)oc2c1ccc1c(OCC(=O)NC(C)C)cccc12,Activity,Mus musculus [5],10%
same,Activity,Mus musculus [6],66.5%
Cc1cc(=O)oc2c1ccc1c(OCC(=O)NCc3ccccc3)cccc12,Activity,Mus musculus [5],10%
same,Activity,Mus musculus [6],8.5%
Cc1cc(=O)oc2c1ccc1c(OCC(=O)NC3CCCCC3)cccc12,Activity,Mus musculus [5],10%
same,Activity,Mus musculus [6],0%
Cc1ccc(CNC(=O)COc2cccc3c2ccc2c(C)cc(=O)oc23)cc1C,Activity,Mus musculus [6],58.5%
Cc1cc(=O)oc2c1ccc1c(OCC(=O)N3CCOCC3)cccc12,Activity,Mus musculus [5],30%
same,Activity,Mus musculus [6],66.8%
Cc1cc(=O)oc2c1ccc1c(OCC(=O)Nc3ccc(S(N)(=O)=O)cc3)cccc12,Activity,Mus musculus [5],<10%
same,Activity,Mus musculus [6],16.5%
Cc1cc(=O)oc2c1ccc1c(OCC(=O)NC(C)(C)C)cccc12,Activity,Mus musculus [5],40%
same,Activity,Mus musculus [6],96.5%
same,inhibition,Platelet [7],Active
same,inhibition,Platelet [8],Active
same,inhibition (INH),Mus musculus [17],38%
same,inhibition (INH),Mus musculus [18],90%
same,Activity,Plasma [9],inactive
same,Activity,Plasma [10],Active
same,Activity,Plasma [11],inactive
same,inhibition,Platelet [12],inactive
same,inhibition,Platelet [13],inactive
same,Activity,Plasma [14],inactive
same,Activity,Plasma [15],inactive
same,Activity,Plasma [16],inactive
same,Activity,Mus musculus [19],74%
Cc1cc(=O)oc2c1ccc1c(OCC(=O)N3CCCCC3)cccc12,Activity,Mus musculus [5],30%
same,Activity,Mus musculus [6],58.5%
Cc1cc(=O)oc2c1ccc1c(OCC(=O)N3CCN(C)CC3)cccc12,Activity,Mus musculus [5],10%
same,Activity,Mus musculus [6],8.5%
COc1cc(NC(=O)COc2cccc3c2ccc2c(C)cc(=O)oc23)cc(OC)c1OC,Activity,Mus musculus [5],20%
same,Activity,Mus musculus [6],41.7%
